From article PMC4561049 (Drugs in R&D, 2015)

Columns and labels:
[1] = system: patients with moderate-to-severe COPD; conditions: cited from earlier work
[2] = type: in vivo, human
Outline: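 Plasma sampling on day 28 in a subset of patients at overnight sites, after both the morning and the evening inhaled doses: 1 h–0 min pre-dose, then 0–30 min, 30 min–2 h, 2–6 h and 6–11 h post-dose. Samples were assayed by HPLC–MS (LLOQ 25 pg/mL), and concentrations were log-transformed. A two-compartment model with first-order absorption was fitted in NONMEM 7 by Monte Carlo importance sampling.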

[3] = system: patients with moderate-to-severe COPD; assay: Relationship between systemic exposure; type: in vivo, human; conditions: 0 to 4 h, day 1 and day 28; 100-800 μg once daily, 100-400 μg twice daily
Outline: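 Individual observed plasma Cmax was plotted against maximum glucose, heart rate, QTcF (Fridericia correction) and potassium over 0–4 h on day 1 and day 28. Relationships were explored graphically only. Placebo Cmax was set to 0 pg/mL, and below-LLOQ values were plotted as 12.5 pg/mL (half of the 25 pg/mL LLOQ).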

[4] = system: patients with moderate-to-severe COPD; assay: Population pharmacodynamic Emax model of day 29 trough FEV1 in COPD patients; type: in vivo, human
Outline: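 COPD patients (≥40 y, ≥10 pack-years) received inhaled DISKUS test compound for 4 weeks: 100, 400 or 800 μg once daily (morning) or 100, 200 or 400 μg twice daily. Day 29 trough FEV1 (Vitalograph) was the mean of the 11 and 12 h post-evening-dose readings on day 28. An Emax model on total daily dose, with both regimens pooled, was fitted in NONMEM 7 (FOCE with interaction).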

patients with COPD = conditions: 1200 µg once daily; cited from earlier work

Vd/F ([2]; human, plasma, inhaled): 6.26 L
Interindividual variability CL/F ([2]; population PK model, column head Log estimate): 0.594
Relationship between maximum glucose and individual observed Cmax [3]: No clear relationships
Relationship between minimum potassium and individual observed Cmax [3]: No clear relationships
Compound: COc1cc(NC(=O)CCN2CCC(OC(=O)Nc3ccccc3-c3ccccc3)CC2)c(Cl)cc1CNC[C@H](O)c1ccc(O)c2[nH]c(=O)ccc12 [GSK961081, batefenterol]
Improvement in the trough FEV1 ([1]; after 28 days of treatment): 155 to 277 mL
Dose response of QTc prolongation [1]: no apparent dose response
Onset of action [1]: rapid onset of action
Tolerability [1]: well tolerated
Prolongation of various QTc intervals ([1]; in comparison with placebo or salmeterol): 3 to 5 ms
Effect on glucose levels, potassium levels, heart rate, or blood pressure ([1]; safety findings of the primary publication): no effect
Increase in the trough FEV1 from 400 to 800 μg ([1]; total daily dose): only a small increase
Relationship between maximum QTcF and individual observed Cmax [3]: No clear relationships
Relationship between maximum heart rate and individual observed Cmax [3]: No clear relationships
Intercept for E0 (FEV1 at zero dose) ([4]; Emax model of day 29 trough FEV1, 347 COPD patients): 0.0650 L
ED50 (dose producing 50 % of the maximum effect) ([4]; Emax model of day 29 trough FEV1 versus total daily dose, 347 COPD patients): 152 µg
Difference between once-daily and twice-daily dosing for day 29 trough FEV1 ([4]; influence of dosing regimen on the PD model): no apparent difference
Prolongation of the QT interval (patients with COPD): no prolongation of the QT interval
